# TNAP inh hi DEA – human TNAP enzyme inhibitors, primary screen, biochemical, luminescent, high phosphate acceptor level, uHTS; Alkaline phosphatase, tissue-nonspecific isozyme (Homo sapiens), P05186; purified TNAP, CDP-star luminescence, 1 M DEA; inhibition, % at 20 µM; actives 0.03% (n = 200,000); AID 1135, 2008;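 active = over 50% inhibition of tissue-nonspecific alkaline phosphatase at 20 µM in the single-dose screen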;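 note: plate controls were DMSO wells for no effect and EDTA-quenched wells as full inhibition for full effect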
# Target sequence (P05186 whole entry, looked up): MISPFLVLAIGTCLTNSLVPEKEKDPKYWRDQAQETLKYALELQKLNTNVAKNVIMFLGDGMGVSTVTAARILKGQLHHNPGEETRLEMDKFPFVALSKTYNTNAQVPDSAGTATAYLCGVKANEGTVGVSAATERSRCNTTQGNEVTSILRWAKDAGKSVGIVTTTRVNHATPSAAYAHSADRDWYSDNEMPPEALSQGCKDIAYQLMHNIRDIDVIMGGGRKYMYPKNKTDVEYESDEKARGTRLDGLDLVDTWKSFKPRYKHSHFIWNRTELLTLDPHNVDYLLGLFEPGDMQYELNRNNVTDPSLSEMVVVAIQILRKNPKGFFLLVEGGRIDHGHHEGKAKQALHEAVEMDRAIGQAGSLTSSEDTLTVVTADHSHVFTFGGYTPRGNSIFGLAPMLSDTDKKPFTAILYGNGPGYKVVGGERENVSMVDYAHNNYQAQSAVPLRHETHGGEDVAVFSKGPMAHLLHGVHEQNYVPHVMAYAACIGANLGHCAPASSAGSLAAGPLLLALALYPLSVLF
# DTT redox prof – compounds producing H2O2 with reducing agent – biochemical, NIH compound library profiling, artefact control for MLSCN library redox annotation, primary screen. DTT-dependent redox cycling H2O2, phenol red/HRP absorbance; 100% = 100 µM peroxide control, 0% = buffer. activation, % at 10 µM. actives 0.03% (n = 200,000);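 active = activation of at least 50% relative to the plate's high and low controls in the primary single-dose screen; inactive = activation below 50%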;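 note: compound incubated with DTT at 0.8 mM final as the reducing agent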
# TNAP inh no acc – human TNAP enzyme inhibitors, primary screen, biochemical, luminescent, no phosphate acceptor, uHTS; Alkaline phosphatase, tissue-nonspecific isozyme (Homo sapiens), P05186; purified TNAP, CDP-star luminescence, 30 min; inhibition, % at 20 µM; actives 0.26% (n = 200,000); AID 1012, 2008;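 active = tissue-nonspecific alkaline phosphatase inhibition above about 50% at 20 µM in the single-dose screen, limit read from the data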;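 note: 0% = DMSO negative control and 100% = EDTA positive control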
# TNAP act hiacc – TNAP activators at high phosphate acceptor level, primary screen, biochemical, luminescence, uHTS; Alkaline phosphatase, tissue-nonspecific isozyme (Homo sapiens), P05186; purified TNAP, CDP-star luminescence, 1 M DEA, 30 min; stronger effect = higher value; 0 = EDTA background, 1 = DMSO-only activity; 200,000 tested, under 10 active; activation factor at 20 µM; AID 1136, 2008;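 active = activation factor at least 2 at 20 µM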
#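 Assay system: human TNAP; Input: enzyme diluted 1/800 final; Reagent: CDP-star luminogenic substrate at 100 µM final; Timing: 30 min, room temperature; Signal: luminescence; Evaluation: TNAP activation factor scaled between EDTA and DMSO control wells.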
# p97 inhibitor – inhibitors of human p97 ATPase, primary screen, biochemical | Transitional endoplasmic reticulum ATPase (Homo sapiens), P55072 | recombinant p97 ATPase, Kinase-Glo ATP luminescence, 3 h | inhibition, % at 8 µM | actives 0.42% (n = 220,000); in the data active = inhibition above about 15%;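 note: 0% = DMSO vehicle and 100% = wells lacking enzyme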
# G6PDH CS – L. mesenteroides G6PDH inhibitors, counter-screen for G6PDH-coupled screening assays, biochemical, Leuconostoc mesenteroides enzyme; glucose-6-phosphate dehydrogenase [Leuconostoc mesenteroides]; Purified L. mesenteroides G6PDH, diaphorase/resazurin coupled fluorescence, 45 min; inhibition, % at 5 µM; actives 0.12% (n = 200,000); in the data active = inhibition above about 50%
# * hit, by the source's call; . = no result given; ! = not active in a repeat. Compounds with a hit are over-represented: about 0.79% of the library has one in this group of screens.
SMILES,TNAP inh hi DEA,DTT redox prof,TNAP inh no acc,TNAP act hiacc,p97 inhibitor,G6PDH CS
Cc1cc(NC(=O)COC(=O)c2n[nH]c3ccccc23)no1,-4,0,52*,1,-1,5
CC1=NN(c2ccccc2)C(=O)/C1=C/C=C/C=C/N(C)C,55*,-2,36,0.4,-3,-5
Cc1ccc2c(c1)C1C=CCC1C(C(=O)O)N2 (stereo not drawn),13,2,10,0.9,9,2
COc1ccc(-c2[nH]ncc2CNCCn2cccn2)c(F)c1,-4,1,85*,1,2,7
OCc1ccc(O)c2ncccc12,-3,2,-7,1,4,53*
COc1ccccc1NC(=O)c1sc2nc(-c3ccco3)ccc2c1N,4,0,-4,1,2,-2
Cc1cc(C)c2c(-n3cccc3)n[nH]c2n1,-1,-3,68*,1,0,-2
Cc1nc2ccc(NC(=S)NC3CC3)cc2nc1C,-3,0,-17,1,2,17
Nc1nc(-c2ccco2)c(-c2ccco2)s1,3,3,-7,1,20*,8
CCN(CC)CC(=O)Nc1c(C)cccc1C,-2,0,-9,1,20*!,7
O=C(N/N=C/C(Br)=C/c1ccccc1)c1cc(-c2ccco2)[nH]n1,-6,-1,-37,1.1,7,10
CC(=O)Nc1cc(-c2ccc(Cl)cc2)[nH]n1,-4,0,88*,1,7,18
O=c1cc(-c2ccc(O)c(O)c2)oc2c(C3O[C@H](CO)[C@@H](O)[C@H](O)[C@H]3O)c(O)cc(O)c12 (stereo partly drawn),16,-1,53*,0.8,0,36
COc1ccc(/C=C/C(=O)OCC(=O)Nc2ccc(N3CCOCC3)cc2)cc1OC,.,.,.,.,-4,.
N=C(N)SCc1cn2ccccc2n1,0,0,59*,1,-2,10
O=C1S/C(=C\C=C\c2ccco2)C(=O)N1c1ccccc1,10,1,-8,0.9,7,-4
Cc1nnc2c3cnn(-c4ccc(Cl)cc4)c3ncn12,-5,.,67*,1.1,.,4
O=C(NC(=S)Nc1cc([N+](=O)[O-])ccc1O)c1cccnc1,12,-1,6,0.9,4,6
CN1CCc2c(sc(NC(=O)c3ccc(S(=O)(=O)N4CCc5ccccc54)cc3)c2C(N)=O)C1,.,.,.,.,15*,.
CCOc1ccc(C(=O)CSc2nnc(N)s2)cc1,-12,1,-5,1.1,3,3
CCCCOCCCNC(=O)N[C@H](C(=O)OC)C(C)CC (stereo partly drawn),.,.,.,.,-1,.
Nc1nc(SCC(=O)N2CCCC2)[nH]c(=O)c1-c1ccccc1,-3,1,-8,1,-4,5
O=C1CC(c2ccc(F)cc2)Sc2nc(C34CC5CC(CC(C5)C3)C4)nn21 (stereo not drawn),-4,0,86*,1,-6,3
c1ccc2c(c1)[nH]c1nc(SCCN3CCOCC3)nnc12,2,5,2,1,3,-14
CCc1nnc(N2C(=O)c3cccc4cccc(c34)C2=O)s1,2,-1,-6,1,0,-1
CCOc1ccc(/C=C/C(=O)CCC(=O)O)cc1,0,-1,-3,1,-1,12

# Screening data (PubChem)
